ChEMBL document CHEMBL1131066, “2-Substituted aminopyrido[2,3-d]pyrimidin-7(8H)-ones. structure-activity relationships against selected tyrosine kinases and in vitro and in vivo anticancer activity” (J Med Chem, 1998)

Assays:
A-431 [1] = assay: Ratio of treated and control A431 cell tumor mass in mice at 5 mg/kg peroral dose, days 7-21 administration; assay type: functional, Mus musculus; conditions: route oral
In short: (§1)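 Nude mice (NCr nu/nu), 6–8 per group, 18–22 g, tumor fragments implanted in right axilla on day 0 (A431, C6, MCF-7, or NIH3T3 carrying human PDGF receptor), dosed by average cage weight; vehicle 50 mM sodium lactate buffer pH 4.0 unless suspended in 0.5% methyl cellulose. %T/C = median treated/median control tumor mass ×100, last therapy day.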

A-431 [2] = assay: Difference in days for treated (T) and control (C) A431 cell tumors to reach 750 mg in mice at 5 mg/kg peroral dose, days 7-21 administration; assay type: functional, Mus musculus; conditions: route oral
In short: (§2)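 Nude mice (NCr nu/nu), 18–22 g, 6–8 per group, randomized and implanted with serially passaged tumor fragments in the right axilla on day 0. Dosed by average cage weight. Vehicle was 50 mM sodium lactate buffer, pH 4.0, or a 0.5% methyl cellulose suspension for one compound. Cisplatin was given in saline. T − C is the difference in days for treated and control tumors to reach 750 mg.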

A-431 [3] = assay: Net reduction in tumor burden between first and last treatments of A431 cell tumors in mice at 5 mg/kg peroral dose, days 7-21 administration; assay type: functional, Mus musculus; conditions: route oral
In short: (§3)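 NCr nu/nu nude mice (18–22 g, 6–8 per group, randomized) had tumor fragments, kept by serial passage in nude mice, implanted in the right axilla on day 0. Mice were dosed by average cage weight on the listed days, over a range from toxic to ineffective doses. Vehicle was 50 mM sodium lactate pH 4.0 or 0.5% methyl cellulose suspension. Net log cell kill was taken between first and last treatments.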

A-431 [4] = assay: Weight change of A431 cell tumors in mice at 5 mg/kg peroral dose, days 7-21 administration; assay type: functional, Mus musculus; conditions: route oral
In short: (§4)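 Tumor-bearing nude mice (NCr nu/nu, 18–22 g, 6–8 per group) were implanted in the right axilla with tumor fragments on day 0 and dosed by average cage weight. Vehicle was 50 mM sodium lactate pH 4.0, or 0.5% methyl cellulose suspension; cisplatin was given in saline. Host body weight change is given as the maximum treatment-related weight loss.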

C6 [5] = assay: Net reduction in tumor burden between first and last treatments of C6 glioma cell tumors in mice at 10 mg/kg peroral dose, days 1-15 administration; assay type: functional, Mus musculus; conditions: route oral; in short: as §3
C6 [6] = assay: Weight change of C6 glioma tumor cells in mice at 10 mg/kg peroral dose, days 1-15 administration; assay type: functional, Mus musculus; conditions: route oral; in short: as §4
C6 [7] = assay: C6 cell growth in soft agar with discontinued treatment; assay type: functional, cell-based, Rattus norvegicus; conditions: Rattus norvegicus, C6
In short: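 C6 rat glioma cells given 3-day exposure to a concentration series, then washed free of inhibitor and plated in drug-free soft agar; colonies stained and counted after two weeks. IC50; mean of two experiments, each in duplicate.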

C6 [8] = assay: C6 cell growth in soft agar with continuous treatment; assay type: functional, cell-based, Rattus norvegicus; conditions: Rattus norvegicus, C6
In short: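 C6 rat glioma cells (F10 Ham's with 15% horse serum, 2.5% fetal calf serum) exposed 3 days to a concentration series, then plated in soft agar with compound still present at the same concentration; colonies stained and counted after two weeks. IC50; mean of two experiments, each in duplicate.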

C6 [9] = assay: Inhibition of C6 cell proliferation in sulforhodamine B assay; assay type: functional, cell-based, Rattus norvegicus; conditions: Rattus norvegicus, C6
In short: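 C6 rat glioma cells (F10 Ham's, 15% horse serum, 2.5% fetal calf serum) seeded and allowed 24 h to attach, then given serial 2-fold compound dilutions; 4 d at 37 °C, 5% CO2; growth read by sulforhodamine B staining. IC50; mean of two experiments, each in triplicate.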

[10] = molecular target: Platelet-derived growth factor receptor (PDGFr) (Rattus norvegicus, UniProt P20786+Q05030); assay: Inhibition of PDGF-induced autophosphorylation of PDGF-R in C6 cells
C6 [11] = assay: Ratio of treated and control C6 glioma cell tumor mass in mice at 10 mg/kg peroral dose, days 1-15 administration; assay type: functional, Mus musculus; conditions: route oral; in short: as §1
C6 [12] = assay: Difference in days for treated (T) and control (C) C6 glioma cell tumors to reach 750 mg in mice at 10 mg/kg peroral dose, days 1-15 administration; assay type: functional, Mus musculus; conditions: route oral; in short: as §2
COLO 205 [13] = assay: Ratio of treated and control COLO 205 cell tumor mass in mice at […] peroral dose, days 9-23 administration; assay type: functional, Mus musculus; conditions: route oral
COLO 205 [14] = assay: Difference in days for treated (T)and control (C) COLO 205 cell tumors to reach 750 mg in mice at […] peroral dose, days 9-23 administration; assay type: functional, Mus musculus; conditions: route oral
COLO 205 [15] = assay: Weight change of COLO 205 cell tumors in mice at […] peroral dose, days 9-23 administration; assay type: functional, organism-based; parameters: dose 8.9 mg/kg; conditions: Mus musculus
[16] = molecular target: Fibroblast growth factor receptor 1 (Homo sapiens, UniProt P11362); assay: Inhibition of fibroblast growth factor receptor (FGFr)
Fibroblast growth factor receptor 1, sequence (P11362 whole entry): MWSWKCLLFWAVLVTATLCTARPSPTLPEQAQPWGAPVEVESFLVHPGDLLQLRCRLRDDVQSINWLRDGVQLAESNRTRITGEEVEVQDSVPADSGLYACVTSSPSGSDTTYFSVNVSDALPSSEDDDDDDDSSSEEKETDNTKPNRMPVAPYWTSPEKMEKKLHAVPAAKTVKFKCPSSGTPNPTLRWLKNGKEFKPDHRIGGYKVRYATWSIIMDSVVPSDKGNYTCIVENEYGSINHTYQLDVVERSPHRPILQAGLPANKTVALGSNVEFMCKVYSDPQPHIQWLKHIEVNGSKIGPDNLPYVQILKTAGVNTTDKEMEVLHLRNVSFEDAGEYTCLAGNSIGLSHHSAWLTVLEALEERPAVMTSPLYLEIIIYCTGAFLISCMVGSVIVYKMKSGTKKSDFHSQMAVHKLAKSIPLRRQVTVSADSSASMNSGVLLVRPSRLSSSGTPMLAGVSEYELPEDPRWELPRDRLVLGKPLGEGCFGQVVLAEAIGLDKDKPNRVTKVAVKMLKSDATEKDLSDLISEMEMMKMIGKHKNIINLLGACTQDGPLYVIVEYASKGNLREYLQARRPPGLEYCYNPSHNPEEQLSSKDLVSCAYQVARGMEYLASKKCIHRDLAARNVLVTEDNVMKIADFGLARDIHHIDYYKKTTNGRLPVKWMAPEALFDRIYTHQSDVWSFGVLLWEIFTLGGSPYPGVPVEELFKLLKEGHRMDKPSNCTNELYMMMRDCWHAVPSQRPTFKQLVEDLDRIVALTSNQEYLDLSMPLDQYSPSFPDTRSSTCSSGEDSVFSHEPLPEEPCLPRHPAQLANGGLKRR
In short: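 Recombinant kinases (PDGFr-β, FGFr-1, c-Src), enzyme inhibition IC50. Mean of at least two separate determinations, each done in triplicate; replicate values typically varied under 30%.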

HT-29 [17] = assay: Difference in days for treated (T) and control (C) HT-29 cell tumors to reach 750 mg in mice at […] peroral dose, days 15-29 administration; assay type: functional, Mus musculus; conditions: route oral
HT-29 [18] = assay: Weight change of HT-29 cell tumors in mice at […] peroral dose, days 15-29 administration; assay type: functional, organism-based; parameters: dose 8.3 mg/kg; conditions: Mus musculus
MCF7 [19] = assay: Ratio of treated and control MCF-7 tumor mass in mice at 5 mg/kg peroral dose, days 1-15 administration; assay type: functional, Mus musculus; conditions: route oral; in short: as §1
MCF7 [20] = assay: Difference in days for treated (T) and control (C) MCF-7 cell tumors to reach 750 mg in mice at 5 mg/kg peroral dose, days 1-15 administration; assay type: functional, Mus musculus; conditions: route oral; in short: as §2
MCF7 [21] = assay: Net reduction in tumor burden between first and last treatments of MCF-7 cells in mice at 5 mg/kg peroral dose, days 1-15 administration; assay type: functional, Mus musculus; conditions: route oral; in short: as §3
MCF7 [22] = assay: Weight change for MCF-7 cell tumors in mice at 5 mg/kg peroral dose, days 1-15 administration; assay type: functional, organism-based; parameters: dose 5 mg/kg; conditions: Mus musculus; in short: as §4
SK-OV-3 [23] = assay: Difference in days for treated (T) and control (C) SKOV-3 cell tumors to reach 750 mg in mice at […] peroral dose, days 15-29 administration; assay type: functional; conditions: route oral
SK-OV-3 [24] = assay: Ratio of treated and control SKOV-3 cell tumor mass in mice at […] peroral dose, days 15-29 administration; assay type: functional; conditions: route oral
SK-OV-3 [25] = assay: Weight change of SK-OV-3 cell tumors in mice at […] peroral dose, days 15-29 administration; assay type: functional, organism-based; parameters: dose 8.9 mg/kg
NIH3T3 [26] = assay: Growth of NIH3T3 cell colonies in soft agar with continuous treatment; assay type: functional, cell-based; conditions: Mus musculus
In short: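 Soft agar cloning used PDGF-B-transfected NIH3T3 (NIH3T3/PDGF) cells. Cells were exposed 3 days to a concentration series, then plated in soft agar with the matching compound concentration kept present. Colonies were stained and counted after two weeks. IC50; mean of two experiments, each in duplicate.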

NIH3T3 [27] = assay: Growth of NIH3T3 cell colonies in soft agar with discontinued treatment; assay type: functional, cell-based; conditions: Mus musculus
In short: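 PDGF-B-transfected NIH3T3 (NIH3T3/PDGF) cells exposed 3 days to a concentration series, washed free of inhibitor, plated in drug-free soft agar; colonies stained and counted after two weeks. IC50; mean of two experiments, each in duplicate.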

NIH3T3 [28] = assay: Inhibition of NIH3T3 proliferation by sulforhodamine B assay; assay type: functional, cell-based, Mus musculus; conditions: Mus musculus, NIH3T3
[29] = molecular target: Platelet-derived growth factor receptor (Mus musculus, UniProt P05622+P26618); assay: Inhibition of PDGF-induced autophosphorylation of PDGF-R in NIH3T3 cells
[30] = molecular target: Platelet-derived growth factor receptor beta (Mus musculus, UniProt P05622); assay: Inhibitory concentration was evaluated against Platelet-derived growth factor receptor beta (PDGFr) tyrosine kinase
Platelet-derived growth factor receptor beta, sequence (P05622 whole entry): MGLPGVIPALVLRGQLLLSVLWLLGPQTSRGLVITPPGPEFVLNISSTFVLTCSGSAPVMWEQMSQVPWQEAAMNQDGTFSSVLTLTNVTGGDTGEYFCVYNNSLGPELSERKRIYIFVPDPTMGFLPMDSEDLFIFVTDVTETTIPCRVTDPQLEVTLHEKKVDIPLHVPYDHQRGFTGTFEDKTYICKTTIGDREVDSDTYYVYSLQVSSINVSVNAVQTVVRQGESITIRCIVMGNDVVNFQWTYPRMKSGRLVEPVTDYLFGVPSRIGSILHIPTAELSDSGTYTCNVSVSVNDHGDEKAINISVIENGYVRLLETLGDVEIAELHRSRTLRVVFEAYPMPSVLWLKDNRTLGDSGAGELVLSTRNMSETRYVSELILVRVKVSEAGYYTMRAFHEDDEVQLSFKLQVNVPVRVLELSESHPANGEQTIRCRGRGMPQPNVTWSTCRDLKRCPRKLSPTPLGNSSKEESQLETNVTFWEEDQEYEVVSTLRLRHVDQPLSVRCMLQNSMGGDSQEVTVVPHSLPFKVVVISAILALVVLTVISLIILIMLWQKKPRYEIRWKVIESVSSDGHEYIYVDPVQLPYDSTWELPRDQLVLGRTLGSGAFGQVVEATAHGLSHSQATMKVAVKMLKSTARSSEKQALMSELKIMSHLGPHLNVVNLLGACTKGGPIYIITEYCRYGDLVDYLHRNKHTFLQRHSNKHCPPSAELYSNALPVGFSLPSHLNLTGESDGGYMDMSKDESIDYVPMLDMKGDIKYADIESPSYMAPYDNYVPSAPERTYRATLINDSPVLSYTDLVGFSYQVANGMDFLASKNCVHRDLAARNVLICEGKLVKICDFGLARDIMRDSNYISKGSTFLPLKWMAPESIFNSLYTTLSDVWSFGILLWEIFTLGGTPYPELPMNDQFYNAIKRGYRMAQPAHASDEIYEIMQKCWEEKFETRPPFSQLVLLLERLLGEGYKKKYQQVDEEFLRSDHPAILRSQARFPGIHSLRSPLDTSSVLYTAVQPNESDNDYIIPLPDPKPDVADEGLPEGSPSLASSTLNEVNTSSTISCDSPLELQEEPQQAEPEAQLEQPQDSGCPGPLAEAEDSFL

Mus musculus [31] = assay: Ratio of treated and control PDGF-transfected mouse fibroblast tumor mass in mice at 12 mg/kg peroral dose, days 1-15 administration; assay type: functional; conditions: route oral; in short: as §1
Mus musculus [32] = assay: Difference in days for treated (T) and control (C) PDGF-transfected mouse fibroblast tumors to reach 750 mg in mice at 12 mg/kg peroral dose, days 1-15 administration; assay type: functional; conditions: route oral; in short: as §2
Mus musculus [33] = assay: Net reduction in tumor burden between the first and last treatments of PDGF-transfected fibroblast cells in mice at 12 mg/kg peroral dose, days 1-15 administration; assay type: functional; conditions: route oral; in short: as §3
[34] = molecular target: Proto-oncogene tyrosine-protein kinase Src (Gallus gallus, UniProt P00523); assay: Inhibition of avian c-Src tyrosine kinase
Mus musculus [35] = assay: Weight change in PDGF-transfected mouse fibroblasts in mice at 12 mg/kg peroral dose, days 1-15 administration; assay type: functional; conditions: route oral; in short: as §4
COLO 205 [36] = assay: Net reduction in tumor burden between first and last treatments of COLO 205 cell tumors in mice at […] peroral dose, days 9-23 administration; assay type: functional, Mus musculus; conditions: route oral

## CCN(CC)CCOc1ccc(Nc2ncc3cc(-c4c(Cl)cccc4Cl)c(=O)n(CC)c3n2)cc1
A-431 [1]
  Ratio: 96%
A-431 [2]
  T-C: 3.3 days
A-431 [3]
  Net cell kill: -0.6 log10
A-431 [4]
  Weight change: -2.7 g
C6 [5]
  Net cell kill: -0.9 log10
C6 [6]
  Weight change: -1.2 g
C6 [7]
  IC50: 400 nM
C6 [8]
  IC50: 120 nM
C6 [9]
  IC50: 350 nM
[10]
  IC50: 1 nM
C6 [11]
  Ratio: 56%
C6 [12]
  T-C: 3 days
COLO 205 [13]
  Ratio: 57%
COLO 205 [14]
  T-C: 10.3 days
COLO 205 [15]
  Weight change: Weight gain
[16]
  IC50: 30 nM
HT-29 [17]
  T-C: -4.8 days
HT-29 [18]
  Weight change: Weight gain
MCF7 [19]
  Ratio: 51%
MCF7 [20]
  T-C: 18.3 days
MCF7 [21]
  Net cell kill: 0.2 log10
MCF7 [22]
  Weight change: Weight gain
SK-OV-3 [23]
  T-C: -0.8 days
SK-OV-3 [24]
  Ratio: 106%
SK-OV-3 [25]
  Weight change: Weight gain
NIH3T3 [26]
  IC50: 1.5 nM
NIH3T3 [27]
  IC50: 17 nM
NIH3T3 [28]
  IC50: 410 nM
[29]
  IC50: 1.7 nM
[30]
  IC50: 150 nM
Mus musculus [31]
  Ratio: 13%
Mus musculus [32]
  T-C: 5.9 days
Mus musculus [33]
  Net cell kill: -1.2 log10
[34]
  IC50: 17 nM
Mus musculus [35]
  Weight change: -2.6 g
COLO 205 [36]
  Net cell kill: -0.2 log10
